Assay results from ChEMBL document CHEMBL4513216, “Probing the Open Global Health Chemical Diversity Library for Multistage-Active Starting Points for Next-Generation Antimalarials” (ACS Infect Dis, 2020).

Assay: Toxicity liver stage against HepG2, at 10uM
Format: cell-based
Set-up: test concentration 10 uM, cell line HepG2-A16-CD81EGFP
Details: human, HepG2-A16-CD81EGFP cells; read-out: INHIBITION
Summary of the method: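 Uninfected HepG2-A16-CD81EGFP cells, 3 × 10^3 per well, 1536-well, plated on prespotted compound at 10 μM final, parasite-free screening media added to match infected plates; puromycin 10 μM positive, DMSO 0.5% negative; run in parallel with 48 h PbLuc assay at 37 °C, 5% CO2; viability by CellTiter-Glo luminescence, normalized to controls.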

Structure (SMILES)	cytotoxicity at 10 µM [%]
COc1ccc2c(c1)nc1n2[C@@H](CN(C2CCC2)C2CCC2)COC1	5.96
Cc1noc2ncnc(N(C)Cc3ccco3)c12	2.57
COc1ccc(CN2CCCCCC2c2cccs2)c(OC)c1 (configuration not stated)	11
CN(C)CCCn1cnc2cc(NC(=O)c3n[nH]c4c3CCC4)ccc21	-5.3
Cc1nccn1-c1ccc(=O)n(CCNC(=O)c2ccncc2)n1	-3.18
CC(=O)N1CC[C@@H](N2CCN(C)CC2)[C@@H]1Cc1ccccc1	9.04
CCC(C)Nc1ccc2c(c1)C1(CCOCC1)C(=O)N2c1ccccc1 (configuration not stated)	8.7
CC(C)C(=O)N1CCCC2(CCCN2Cc2cccnc2)C1 (configuration not stated)	5.22
CO[C@@H]1CCN(S(=O)(=O)c2cn(C)cn2)[C@H]1Cc1ccccc1	7.13
CC(C)NC(=O)C1CN(C(=O)Cc2cccc(F)c2)CC12CCOCC2 (configuration not stated)	4.58
Cc1cccc(CN2CCC3(CCCN(C(=O)CN(C)C)C3)C2=O)n1 (configuration not stated)	-3.49
O=C(Cn1ccc2c(Cl)cccc21)N1CCC2(CC1)OCCO2	14.2
O=C1CC2(CCN(c3nncs3)C2)CN1c1ccccc1 (configuration not stated)	-8.25
CC(C)CC(=O)N1CC[C@@H]2[C@H](CC1)N(S(C)(=O)=O)CCS2(=O)=O	-11.4
O=C(NCC1CC1)C1CN(C(=O)c2cccs2)CC12CCOCC2 (configuration not stated)	-14
CCc1nc(NCCCn2cccn2)c2c(n1)c(C)nn2C	6.41
Cc1nn(CC(=O)N2CCN(c3ccccc3F)CC2)c(C)c1Cl	-12.6
Cc1cc(C(=O)N2CCN(c3ncc4c(n3)CCOC4)CC2)sc1C	0.794
CC(NC(=O)C1CC1)c1cc(O)nc(-c2cccnc2)n1 (configuration not stated)	2.67
CS(=O)(=O)N1CCCC1c1ccnc2nccn12 (configuration not stated)	-2.62
NC(=O)c1cnn2c(C3CCCN(C4CCOCC4)C3)ccnc12 (configuration not stated)	4.34
Cc1cc2ccncc2n1CC1(O)CCN(C(=O)c2cccnc2)CC1	4.18
O=C(CC1CCN(c2cccnn2)CC1)NCCO	0.308

Structure (SMILES)	cytotoxicity at 10 µM [%]
O=C1NC2(CCCN(C(=O)CCn3cccn3)C2)Oc2ccccc21 (configuration not stated)	-6.19
CC(=O)N1CCCC1c1nc(C)c2c(n1)N(Cc1ccccn1)CCC2 (configuration not stated)	0.711
CCCC(=O)N1CCCC(c2ccccn2)C1 (configuration not stated)	0.0858
Cc1cc(-c2cnn(CCNC(=O)c3cnn(C)c3)c2C2CC2)on1	-5.58
Cc1ccc(S(=O)(=O)N2CCC(O)(CN(C)C)C2)cc1 (configuration not stated)	-7.02
Cc1nnc(CN(C)CC(=O)NC(C)(C)c2ccc(F)cc2)n1C	-4.25
COc1cc(C(=O)NC2COc3ccccc3C2)ccc1OCC(N)=O (configuration not stated)	-22.8
CC1(C)CN(C(=O)c2cc(F)cc3[nH]cnc23)CCS1	-7.36
CCC(C(=O)NCCc1coc(-c2ccc(C)cc2)n1)N(C)C (configuration not stated)	-1.13
CC(NC(=O)CCn1cccn1)c1ccc(-n2ccnn2)cc1 (configuration not stated)	-1.99
CC(C)Oc1ccc(CN)c(C(F)(F)F)c1	0.71
CCn1nc(C)cc1C(=O)OCC1CC(=O)N(Cc2ccccc2)C1 (configuration not stated)	6.68
Cc1ncccc1C(=O)NCC(C)Oc1ccc(F)cc1 (configuration not stated)	-4.08
COc1ccc(CNCC2CN(C3CC3)CCO2)cc1C (configuration not stated)	-8.01
COc1ccc(-c2nnc(CN3CCNC(=O)C3)o2)cc1	-2.27
COc1ccc(C(=O)Nc2c(C)nn(C(C)C)c2C)cc1	-3.13
Cc1ccc(NC(=O)c2ccc(CC3CC(=O)NC3=O)cc2)cc1O (configuration not stated)	4.99
Cc1noc(CNC(=O)N2CCN(c3nc(C)c(C)s3)CC2)n1	-19.5
CC(CC#N)N1CCN(C(=O)OC(C)(C)C)CC1 (configuration not stated)	-2.72
CCOc1ccc(N(C)S(=O)(=O)c2c[nH]c(C(C)C)n2)cc1	-4.52
CC(Cc1ccco1)NC(=O)C1=NN(c2ccccc2)C(=O)CC1 (configuration not stated)	0.537
COCCCNC(=O)NCc1ccc(N2CCOC(C)C2)nc1 (configuration not stated)	-5.82
CC(=O)N1CCC(Nc2cccc(OC(F)F)c2C)CC1	-15.1

Structure (SMILES)	cytotoxicity at 10 µM [%]
CCN(CC)C(=O)c1cccc(Cn2nc(C)cc2C)c1	-5.93
OC(CN1CCCc2ccc(F)cc21)Cn1cccn1 (configuration not stated)	5.95
Cc1ccccc1C(=O)CN1C(=O)c2ccccc2CS1(=O)=O	-10.1
c1ccc2oc(NC3CCCN(Cc4noc(C5CC5)n4)C3)nc2c1 (configuration not stated)	-0.989
CCN(Cc1ccco1)C(=O)c1cc(OC)c2c(c1)OCCO2	-4.22
CCc1cnc(CN(C)C2CCN(CCc3ccccn3)C2)o1 (configuration not stated)	-14.2
CC(=O)Nc1nc2c(s1)C1(CCN(C)CC1)Nc1ccccc1S2	-14.5
CCc1cc(N(C)Cc2ccncn2)n2nccc2n1	3.61
Cc1ccc(N2CCC(C3CCN(CC(C)C)CC3)C2)nn1 (configuration not stated)	-6.81
CN(Cc1n[nH]c2c1CCCC2)c1nc2c(c(=O)[nH]1)CCNCC2	-20.1
O=C1NCCCc2[nH]c(C3CCN(C(=O)C4CC4)CC3)nc21	-3.46
O=C(c1ccncc1)N1CCC(Oc2cccc(C(F)(F)F)c2)CC1	14.1
O=C1CC(NCc2ccc(Cl)s2)CN1Cc1cccc(F)c1 (configuration not stated)	-0.73
Cc1nc(CN2CCCC(Cn3cc(CCO)nn3)C2)c2ccccn12 (configuration not stated)	3.28
CC(=O)N1CCCn2nc(CNc3cc(C)ncn3)cc2C1	5.19
CCc1nc(CN(C)C(=O)C2CCC(=O)N(CC3CCCCC3)C2)no1 (configuration not stated)	4.46
O=c1[nH]nc(CCCN2CCOCC2)n1Cc1cccc(F)c1	7.04
CCCOc1ccc(C(=O)N[C@@H]2CCNC[C@H]2O)cc1Cl	-10.4
Cc1ccc(C)c(OCc2cc(C(=O)N(C)CC(O)CO)no2)c1 (configuration not stated)	2.55
COCC[C@]1(O)CCN(Cc2nc(C)cs2)C[C@H]1C	10.5
COc1ccc(CCN(C)C(=O)CN2C(=O)OC[C@@H]2C(C)C)cc1OC	-11
Cc1ccc2c(c1)c(CNC(=O)C1CCCN(CC(N)=O)C1)nn2C (configuration not stated)	-17.9
CCN(Cc1ccncc1)C(=O)C(C)n1ccnc1C(C)C (configuration not stated)	2.79

Structure (SMILES)	cytotoxicity at 10 µM [%]
COCCCN(Cc1cnc(N2CCCC2)nc1)C1CCN(C)CC1	-10.3
COCCNC(=O)c1cc(S(=O)(=O)N2CCCC2)cs1	6.15
CC(C)COc1ccccc1CN(C)C(=O)c1cc(=O)[nH]c(=O)[nH]1	2.05
CN(C)Cc1nnc(C2CCN(c3nccc(N)n3)CC2)n1C1CC1	-1.99
CCCn1c(C)c(CC(=O)NC)c2c1CC(C)(C)CC2=O	-6.05
CC(C)N1CCC(NCc2cccnc2N(C)C)CC1	21
CCC1CN(C(=O)c2ccccc2N2CCCC2)CCN1C(C)C (configuration not stated)	-9.78
CCc1csc(C2CCCN(C(=O)c3cnc[nH]3)C2)n1 (configuration not stated)	1.78
CCOc1ccc(Cl)c(C(=O)N2CCN(c3ccncc3)CC2)n1	-5.44
CC(Cn1cccn1)NCCCc1nc(-c2cccs2)no1 (configuration not stated)	-9.8
CC(C(=O)N1CCCN(c2ccc(C#N)cc2)CC1)n1cccn1 (configuration not stated)	-3.02
Cc1ncsc1C(=O)NCCNC(=O)c1cccs1	-8.83
Cc1ccccc1C1(C(=O)NCCN2CCCCC2C)CCOCC1 (configuration not stated)	-1.69
Cc1noc(C2CCCN(C(=O)CCNc3ncccn3)C2)n1 (configuration not stated)	-8.27
CCN(CC1COc2ccccc2O1)C(=O)NCCCn1cncn1 (configuration not stated)	-9.27
Cn1cc(C(=O)CC2CCCN2C(=O)c2ccncc2F)cn1 (configuration not stated)	0.555
CC(C(=O)N1CCN(c2ncccn2)CC1)n1cncn1 (configuration not stated)	-1.24
CC(=O)N1CCCN(C(=O)C(C)n2cncn2)CC1 (configuration not stated)	-0.227
O=C(c1cccc2c1OCCO2)N1CCCCC1Cn1cccn1 (configuration not stated)	-4.94
CCOC(=O)N1CCN(Cc2ccc(OCc3nccn3C)cc2)CC1	-9.34
Cc1nc(CN2CCCC2c2c(C)nn(C)c2Cl)no1 (configuration not stated)	1.85
Cc1ccc(C(=O)Nc2cn[nH]c2)cc1C	0.762
CN(CC(=O)N1CCCC1Cn1cccn1)C1CC1 (configuration not stated)	-9.39

Structure (SMILES)	cytotoxicity at 10 µM [%]
c1cnn(CCN2CCOC(Cn3cncn3)C2)c1 (configuration not stated)	-0.498
CC(NC(=O)NCc1cccnc1N1CCCCC1)c1nccs1 (configuration not stated)	-7.95
COc1ccc(C(C)N2CCN(Cc3nccn3C)CC2)cc1Cl (configuration not stated)	-8.31
Cc1cccnc1CNc1cc(N2CCCC2CO)ncn1 (configuration not stated)	-10.3
CC(C)(C)c1cn2nc(N3CCCC3Cn3cncn3)sc2n1 (configuration not stated)	1.43
Cc1cc(C(=O)NCCN2CCN(S(C)(=O)=O)CC2)no1	-6.29
Cc1cc(C)c2[nH]c(C)c(CC(=O)N(C)CCN(C)C)c2c1	2.49
COCCN1C(=O)CCC12CCC(NCc1nccs1)CC2 (configuration not stated)	7.01
O=C(NC1CCCC1)c1cc(C2CCCNC2)n[nH]1 (configuration not stated)	5.27
O=C(C1CC1)N1CCC[C@]2(C[C@@H](OCc3ccncc3)CO2)C1	6.46
Cn1cccc1C(=O)N1CCN(Cc2cccnc2)c2ncccc2C1	10.9
O=C(NCc1cncc2c1CCN(Cc1cccc(F)c1)C2)C1CC1	-8.16
CNC(=O)[C@H]1C[C@H]2OCC[C@H]2N(CC2CC2)C1	4.17
O=C(c1ccccc1F)N1C[C@@H]2COC[C@]2(COCc2cccnc2)C1	6.27
CC(C)N1CCOCC2(CN(Cc3nccs3)CCO2)C1 (configuration not stated)	-0.653
CN(Cc1cccnc1)C1COC2(CCN(Cc3nccs3)CC2)C1 (configuration not stated)	6.37
O=C(c1ccc(F)cc1)N1C[C@@H]2OCCN(c3ncccn3)[C@@H]2C1	-9.55
Cc1ccc(CN2Cc3nnn(C)c3C(COCCN(C)C)C2)s1 (configuration not stated)	-7.25
OC(CN1CCN(Cc2cccnc2)CC1)c1cccs1 (configuration not stated)	-5.62
CNC(=O)[C@H]1C[C@H]2OCC[C@H]2N(Cc2ccc(C)o2)C1	11.8
